This is an account of results in ChEMBL document CHEMBL3414531, “Design, synthesis and biological evaluation of quinazoline derivatives as anti-trypanosomatid and anti-plasmodial agents” (Eur J Med Chem, 2015).

Activity calls are given as the source filed them. No cut-off for these calls is given here.

Data set [1] deals with Plasmodium berghei. The data set is described as follows: Antiplasmodial activity against Plasmodium berghei infected in CD1 mouse assessed as reduction in parasitemia at 50 mg/kg, po administered for 4 days measured on day 4 relative to vehicle-treated control. It counts as functional. Set-up: scale not given: the % may be the effect or the level left. A digest of the protocol: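 P. berghei ANKA was passaged ip (0.2 mL saline-diluted blood) through groups of female CD1 mice until infection stabilized. Four-day suppression test: oral 50 mg/kg every 24 h on days 0–4 post-inoculation (n = 5, in duplicate). Vehicle control was 0.2 mL gum arabic orally. Parasitemia was read from tail blood on day 4 and inhibition calculated against the control group. Survival time was also recorded.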

In data set [2] the test system is Trypanosoma cruzi. The data set is described as follows: Antimicrobial activity against bloodstream trypomastigote stage of Trypanosoma cruzi INC-5 after 24 hrs by Brener method. It counts as functional. The following applies: INC-5, 24 h.
For data set [3], the system named is Plasmodium berghei. Nature of the data set: Antiplasmodial activity against Plasmodium berghei infected in CD1 mouse assessed as survival time at 50 mg/kg, po administered for 4 days measured on day 4 relative to vehicle-treated control. It counts as functional. The method, boiled down: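 P. berghei ANKA was passaged by ip injection of 0.2 mL saline-diluted blood from donor mice at about 30% parasitaemia until the infection was stable. In a 4-day suppression test, mice received 50 mg/kg orally every 24 h on days 0–4 post-inoculation (n = 5, in duplicate), with 0.2 mL Arabic gum orally as control. Survival time was recorded against untreated mice, and mice without parasitaemia on day 30 counted as cured.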

Data set [4] can be described thus: Antioxidant activity assessed as inhibition of ABTS free radical scavenging activity after 10 mins by spectrophotometry relative to control. It counts as physicochemical. The method, boiled down: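 ABTS (7 mM) and potassium persulfate (2.45 mM), final concentrations in water, mixed and kept in the dark at room temperature for 16 h to form ABTS radical cation. Diluted in water to A734 of 1.00. Compounds or Trolox standards added (final 0–20). Absorbance read 10 min after mixing. IC50 is 50% radical scavenging, relative uncertainty under five percent.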

A short description of data set [5]: Cytotoxicity against African green monkey Vero cells after 24 hrs by MTT assay. The settings on record: chlorocebus sabaeus. It counts as cell-based. The method, boiled down: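 Confluent Vero cells were trypsinized and resuspended in MEM with 10% FBS, seeded in 96-well plates and held 24 h at 37 °C, 5% CO2. Compounds at various concentrations were added (DMSO control) for 24 h. MTT was added for 2 h, then SDS-HCl overnight at 24 °C. A540 was read and viability taken relative to control cells. Triplicate; CC50 derived.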
(In general: Formazan colour is commonly taken as a measure of viable cells.)

Data set [6] relates to Trypanosoma cruzi. Nature of the data set: Antimicrobial activity against bloodstream trypomastigote stage of Trypanosoma cruzi NINOA after 24 hrs by Brener method. It counts as functional.
Data set [7] relates to Leishmania mexicana. Nature of the data set: Antimicrobial activity against Leishmania mexicana MHOM/BZ/61/M379 after 24 hrs by haemocytometry. The settings on record: MHOM/BZ/61/M379, 24 h. It counts as functional.
The subject of data set [8] is Leishmania mexicana. Nature of the data set: Inhibition of DHFR in promastigote stage of Leishmania mexicana at 3 to 8 uM after 24 hrs in presence of folinic acid/folic acid/ferulic acid. The method, boiled down: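 L. mexicana MHOM/BZ/61/M379 promastigotes, 10^6 in log phase, were incubated with folinic acid, folic acid or ferulic acid at 20, 40, 60, 80 or 100. Cells were washed, resuspended in PBS and held 1 h at room temperature, then pelleted and resuspended in culture medium in 24-well plates. Compound was added and plates incubated 24 h. Percentage of living parasites was determined.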

The subject of data set [9] is Leishmania mexicana. The settings on record: MHOM/BZ/61/M379.

As a reminder, the LC50 is the concentration that kills 50% of the test population. Broadly, the IC50 is the point on the concentration scale where inhibition reaches its midpoint. What is called CC50 is the concentration giving 50% cytotoxicity. In the case of `COc1ccc(CNc2ccc3nc(N)nc(N)c3c2)cc1`, in data set [1], the Activity was found to be 98.5%. For the same compound, the LC50 was 155 µM in [2], 32.7 µM in data set [6] and 14.6 µM in [7]. In addition, in data set [3], the Survival came to 18 days. In addition, the IC50 in [4] came to 5.72 µM. For the same compound, in [5], the CC50 at 24 h came to 147 µM.

In the case of `CCN(Cc1ccc(OC(F)(F)F)cc1)c1ccc2nc(N)nc(N)c2c1`, the Activity in data set [1] is 100%. Besides, in [8], the inhibition entry is “Active”. Moreover, the figures for the LC50 in data set [2], in [6] and in data set [7] were 43.8 µM, 6.28 µM and 3.06 µM, respectively. Further, the Survival in data set [3] is over 23 days. Moreover, the IC50 in [4] came out at 7.36 µM. In data set [5], the CC50 at 24 h was over 200 µM.

With `Nc1nc(N)c2cc(N(Cc3ccc(OC(F)(F)F)cc3)Cc3ccc(OC(F)(F)F)cc3)ccc2n1`, the Activity in data set [1] is 21%. Besides, the LC50 stood at 29.2 µM in data set [2], 35 µM in data set [6] and 4.93 µM in [7]. Further, the Survival in data set [3] was 14 days. Besides, the IC50 in data set [4] was 33.9 µM. Also, the CC50 at 24 h in data set [5] was over 200 µM.

Take VITAMIN E: the IC50 in [4] amounted to 14.8 µM.

As to `O=C1O[C@H]([C@@H](O)CO)C(O)=C1O` [ASCORBIC ACID], the IC50 in data set [4] worked out at 11.2 µM.

For the compound `Cc1c(C)c2c(c(C)c1O)CCC(C)(C(=O)O)O2` (stereo not drawn) [TROLOX], the IC50 in data set [4] came out at 10.9 µM.

For `CN(C)CCCOc1ccc(CNc2ccc3nc(N)nc(N)c3c2)cc1`, the Activity in [1] was 53.2%. For the same compound, the figures for the LC50 in data set [2], in data set [6] and in data set [7] were 184 µM, 288 µM and 65.4 µM, respectively. Moreover, the Survival in data set [3] stood at 12 days. Further, the IC50 in data set [4] amounted to 6.38 µM. For the same compound, the CC50 at 24 h in data set [5] is over 200 µM.

As to `O=C(Cn1ccnc1[N+](=O)[O-])NCc1ccccc1` [BENZNIDAZOLE], the LC50 was determined as 690 µM in [2] and 780 µM in data set [6].

Take MEGLUMINE ANTIMONATE: the LC50 in data set [9] was found to be 183 µM.

Consider `CCc1nc(N)nc(N)c1-c1ccc(Cl)cc1` [PYRIMETHAMINE], for which the Activity in data set [1] was found to be 100%. The Survival in [3] is over 23 days. Also, half-maximal cytotoxicity in data set [5] (CC50 at 24 h) was put at 122 µM.

In data set [5], `CC1CS(=O)(=O)CCN1/N=C/c1ccc([N+](=O)[O-])o1` (stereo not drawn) [NIFURTIMOX] displayed a CC50 at 24 h of 163 µM.

Regarding `CCN(CC)CCCC(C)Nc1ccnc2cc(Cl)ccc12` (stereo not drawn) [CHLOROQUINE], the Activity in data set [1] came out at 100%. Further, the Survival in data set [3] is over 23 days.

Consider `Nc1nc(N)c2cc(NCc3ccc4c(c3)OCCO4)ccc2n1`, for which, in [1], the Activity is listed as 44.2%. The 50% lethal concentration (LC50) in data set [2] stood at 72.5 µM; in [6], 66.5 µM; in data set [7], 22.4 µM. In addition, the Survival in [3] is 11 days. Moreover, the IC50 in [4] worked out at 6.29 µM. In data set [5], this compound yielded a CC50 at 24 h of over 200 µM.

Take `Nc1ccc2nc(N)nc(N)c2c1` [QUINAZOLINE-2,4,6-TRIAMINE]: in data set [4], the IC50 turned out to be 6.78 µM.

On to `Nc1nc(N)c2cc(NCc3ccc(OC(F)(F)F)cc3)ccc2n1`, for which the Activity in [1] is recorded as 99.9%. The inhibition entry in data set [8] is “Active”. Moreover, the values for the LC50 in [2], in data set [6] and in data set [7] were 46.1 µM, 20.6 µM and 8.08 µM, respectively. Moreover, the Survival in data set [3] is 17 days. Moreover, the IC50 in data set [4] came to 4.75 µM. In addition, the CC50 at 24 h in data set [5] was found to be 182 µM.

`COc1ccc(CN(Cc2ccc(OC)cc2)c2ccc3nc(N)nc(N)c3c2)cc1`: the Activity in data set [1] was determined as 0%. Moreover, the LC50 in data set [2] was 46.5 µM; in data set [6], 62.6 µM; in data set [7], 23.1 µM. Also, in [3], the Survival was found to be 7 days. Also, the half-inhibitory concentration (IC50) in data set [4] was 114 µM. Moreover, the CC50 at 24 h in [5] is over 200 µM.

Regarding `COc1ccc(CN(Cc2ccc(OC(F)(F)F)cc2)c2ccc3nc(N)nc(N)c3c2)cc1`, the Activity in data set [1] is 95.2%. In addition, the LC50 in data set [2] was found to be 40.7 µM; in data set [6] it was 17.8 µM; in data set [7], 8 µM. In addition, the Survival in [3] came to 21 days. In data set [4], the IC50 was 24.5 µM. For the same compound, the CC50 at 24 h in data set [5] is over 200 µM.

Turning to `COc1ccc(CNc2ccc3nc(NC(C)=O)nc(NC(C)=O)c3c2)cc1`, the Activity in [1] is 89.3%. Besides, the LC50 in data set [2] was 509 µM; in data set [6], 197 µM; in [7], 250 µM. Also, in [3], the Survival worked out at 6 days. Moreover, in data set [4], the IC50 was determined as 7.04 µM. The compound further had a CC50 at 24 h in [5] of 156 µM.
